In ChEMBL document CHEMBL1138555, “N-acylated and N,N'-diacylated imidazolidine-2-thione derivatives and N,N'-diacylated tetrahydropyrimidine-2(1H)-thione analogues: synthesis and antiproliferative activity” (Eur J Med Chem, 2009):

Columns and labels:
[1] = tested on: MT4; assay: Antiproliferative activity against human MT4 cells assessed as reduction of growth by MTT assay; type: functional, cell-based
Method in brief: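 MT-4 lymphoblastoid T cells (ATCC) in RPMI 1640 with 10% FCS, penicillin/streptomycin, checked for mycoplasma. 1 × 10⁴ mock-infected cells per well with serial dilutions from a 100 mM DMSO stock. Incubated 4 days at 37 °C, viable cells counted by MTT. IC50 versus untreated controls by linear regression. Mean of three separate experiments.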

[2] = tested on: HL-60(TB); assay: Growth inhibition of human HL-60(TB) cells after 48 hrs by sulforhodamine B assay; type: functional; details: HL-60, 48 h
Method in brief: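 NCI 60-cell-line screen protocol: cells exposed to compound at five 10-fold dilutions from 10^-4 to 10^-8 M for the last 48 h of a 72 h incubation. Sulforhodamine B protein assay estimated viability/growth. GI50 (50% growth inhibition) derived; where not reached or exceeded, reported as greater or less than the highest or lowest concentration tested.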

[3] = tested on: K562; assay: Growth inhibition of human K562 cells after 48 hrs by sulforhodamine B assay; type: functional; details: K562, 48 h
Method in brief: (§1)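 NCI screen panel. Five 10-fold concentrations from 10^-4 to 10^-8 M. Exposure for the last 48 h of a 72 h incubation. Growth estimated by sulforhodamine B protein assay. GI50 is the concentration giving 50% growth inhibition. Where that level was not reached or was exceeded, the value is given as above or below the highest or lowest concentration tested.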

[4] = tested on: MOLT-4; assay: Growth inhibition of human MOLT4 cells after 48 hrs by sulforhodamine B assay; type: functional; details: MOLT-4, 48 h; method in brief: as §1
[5] = Growth inhibition of human […] cells after 48 hrs by sulforhodamine B assay; type: functional; method in brief: as §1
[6] = tested on: SR; assay: Growth inhibition of human SR cells after 48 hrs by sulforhodamine B assay; type: functional
Method in brief: (§2)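 NCI in vitro panel screen. Compounds tested at five 10-fold dilutions, 10^-4 to 10^-8 M. Cells in 96-well plates were exposed for the last 48 h of a 72 h incubation. Viability/growth was read by sulforhodamine B protein assay. GI50 is the concentration giving 50% growth inhibition. Values beyond the tested range are reported as greater or less than the maximum or minimum concentration.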

[7] = tested on: A549; assay: Growth inhibition of human A549 cells after 48 hrs by sulforhodamine B assay; type: functional; details: A549, 48 h; method in brief: as §1
[8] = tested on: EKVX; assay: Growth inhibition of human EKVX cells after 48 hrs by sulforhodamine B assay; type: functional; method in brief: as §1
[9] = tested on: HOP-92; assay: Growth inhibition of human HOP92 cells after 48 hrs by sulforhodamine B assay; type: functional; details: HOP-92, 48 h; method in brief: as §1
[10] = tested on: NCI-H23; assay: Growth inhibition of human NCI-H23 cells after 48 hrs by sulforhodamine B assay; type: functional; details: NCI-H23, 48 h; method in brief: as §1
[11] = tested on: NCI-H322M; assay: Growth inhibition of human NCI-H322M cells after 48 hrs by sulforhodamine B assay; type: functional; method in brief: as §1
[12] = tested on: NCI-H460; assay: Growth inhibition of human NCI-H460 cells after 48 hrs by sulforhodamine B assay; type: functional; details: NCI-H460, 48 h; method in brief: as §1
[13] = tested on: NCI-H522; assay: Growth inhibition of human NCI-H522 cells after 48 hrs by sulforhodamine B assay; type: functional; details: NCI-H522, 48 h; method in brief: as §1
[14] = tested on: HCT-116; assay: Growth inhibition of human HCT116 cells after 48 hrs by sulforhodamine B assay; type: functional; details: HCT-116, 48 h; method in brief: as §1
[15] = tested on: HCT-15; assay: Growth inhibition of human HCT15 cells after 48 hrs by sulforhodamine B assay; type: functional; details: HCT-15, 48 h; method in brief: as §1
[16] = tested on: HT-29; assay: Growth inhibition of human HT-29 cells after 48 hrs by sulforhodamine B assay; type: functional; details: HT-29, 48 h; method in brief: as §1
[17] = tested on: KM12; assay: Growth inhibition of human KM12 cells after 48 hrs by sulforhodamine B assay; type: functional; details: KM12, 48 h; method in brief: as §1
[18] = tested on: SW-620; assay: Growth inhibition of human SW620 cells after 48 hrs by sulforhodamine B assay; type: functional; details: SW-620, 48 h; method in brief: as §2
[19] = tested on: SF-268; assay: Growth inhibition of human SF268 cells after 48 hrs by sulforhodamine B assay; type: functional; details: SF-268, 48 h; method in brief: as §1
[20] = tested on: SF-295; assay: Growth inhibition of human SF295 cells after 48 hrs by sulforhodamine B assay; type: functional; details: SF-295, 48 h; method in brief: as §1
[21] = tested on: U-251; assay: Growth inhibition of human U251 cells after 48 hrs by sulforhodamine B assay; type: functional; details: U-251, 48 h; method in brief: as §2
[22] = tested on: Malme-3M; assay: Growth inhibition of human MALME-3M cells after 48 hrs by sulforhodamine B assay; type: functional; method in brief: as §1
[23] = tested on: M14; assay: Growth inhibition of human M14 cells after 48 hrs by sulforhodamine B assay; type: functional; details: M14, 48 h; method in brief: as §1
[24] = tested on: SK-MEL-2; assay: Growth inhibition of human SK-MEL-2 cells after 48 hrs by sulforhodamine B assay; type: functional; details: SK-MEL-2, 48 h; method in brief: as §1
[25] = tested on: SK-MEL-28; assay: Growth inhibition of human SK-MEL-28 cells after 48 hrs by sulforhodamine B assay; type: functional; details: SK-MEL-28, 48 h; method in brief: as §1
[26] = tested on: SK-MEL-5; assay: Growth inhibition of human SK-MEL-5 cells after 48 hrs by sulforhodamine B assay; type: functional; details: SK-MEL-5, 48 h; method in brief: as §1
[27] = tested on: UACC-257; assay: Growth inhibition of human UACC257 cells after 48 hrs by sulforhodamine B assay; type: functional; details: UACC-257, 48 h; method in brief: as §2
[28] = tested on: UACC-62; assay: Growth inhibition of human UACC62 cells after 48 hrs by sulforhodamine B assay; type: functional; details: UACC-62, 48 h; method in brief: as §2
[29] = tested on: IGROV-1; assay: Growth inhibition of human IGROV1 cells after 48 hrs by sulforhodamine B assay; type: functional; details: IGROV-1, 48 h; method in brief: as §1
[30] = tested on: OVCAR-3; assay: Growth inhibition of human OVCAR-3 cells after 48 hrs by sulforhodamine B assay; type: functional; details: OVCAR-3, 48 h; method in brief: as §1
[31] = tested on: OVCAR-4; assay: Growth inhibition of human OVCAR4 cells after 48 hrs by sulforhodamine B assay; type: functional; details: OVCAR-4, 48 h; method in brief: as §1
[32] = tested on: OVCAR-8; assay: Growth inhibition of human OVCAR8 cells after 48 hrs by sulforhodamine B assay; type: functional; details: OVCAR-8, 48 h; method in brief: as §1
[33] = tested on: SK-OV-3; assay: Growth inhibition of human SKOV3 cells after 48 hrs by sulforhodamine B assay; type: functional; details: SK-OV-3, 48 h; method in brief: as §1
[34] = tested on: 786-0; assay: Growth inhibition of human 786-0 cells after 48 hrs by sulforhodamine B assay; type: functional; details: 786-0, 48 h; method in brief: as §1
[35] = tested on: ACHN; assay: Growth inhibition of human ACHN cells after 48 hrs by sulforhodamine B assay; type: functional; method in brief: as §1
[36] = tested on: CAKI-1; assay: Growth inhibition of human Caki1 cells after 48 hrs by sulforhodamine B assay; type: functional; details: CAKI-1, 48 h; method in brief: as §1
[37] = tested on: RXF 393; assay: Growth inhibition of human RXF393 cells after 48 hrs by sulforhodamine B assay; type: functional; details: RXF 393, 48 h; method in brief: as §1
[38] = tested on: SN12C; assay: Growth inhibition of human SN12C cells after 48 hrs by sulforhodamine B assay; type: functional; method in brief: as §2
[39] = tested on: TK-10; assay: Growth inhibition of human TK10 cells after 48 hrs by sulforhodamine B assay; type: functional; details: TK-10, 48 h; method in brief: as §2
[40] = tested on: UO-31; assay: Growth inhibition of human UO31 cells after 48 hrs by sulforhodamine B assay; type: functional; details: UO-31, 48 h; method in brief: as §2
[41] = tested on: PC-3; assay: Growth inhibition of human PC3 cells after 48 hrs by sulforhodamine B assay; type: functional; details: PC-3, 48 h; method in brief: as §1
[42] = tested on: DU-145; assay: Growth inhibition of human DU145 cells after 48 hrs by sulforhodamine B assay; type: functional; details: DU-145, 48 h; method in brief: as §1
[43] = tested on: MCF7; assay: Growth inhibition of human MCF7 cells after 48 hrs by sulforhodamine B assay; type: functional; details: MCF7, 48 h; method in brief: as §1
[44] = tested on: MDA-MB-231; assay: Growth inhibition of human MDA-MB-231 cells after 48 hrs by sulforhodamine B assay; type: functional; details: MDA-MB-231, 48 h; method in brief: as §1
[45] = tested on: MDA-MB-435; assay: Growth inhibition of human MDA-MB-435 cells after 48 hrs by sulforhodamine B assay; type: functional; details: MDA-MB-435, 48 h; method in brief: as §1
[46] = tested on: BT-549; assay: Growth inhibition of human BT549 cells after 48 hrs by sulforhodamine B assay; type: functional; details: BT-549, 48 h; method in brief: as §1
[47] = tested on: T47D; assay: Growth inhibition of human T47D cells after 48 hrs by sulforhodamine B assay; type: functional; method in brief: as §2

## N#CC(C#N)=CN1CCN(C(=O)c2ccccc2)C1=S
[1]
  IC50: 11 µM
[2]
  GI50: 33.5 µM
[3]
  GI50: 79.5 µM
[4]
  GI50: 39.2 µM
[5]
  GI50: 35.3 µM
[6]
  GI50: 18.8 µM
[7]
  GI50: 37.1 µM
[8]
  GI50: 3.5 µM
[9]
  GI50: 56.8 µM
[10]
  GI50: 26.1 µM
[11]
  GI50: 33.4 µM
[12]
  GI50: 20 µM
[13]
  GI50: 15.9 µM
[14]
  GI50: 34 µM
[15]
  GI50: 36.4 µM
[16]
  GI50: 42 µM
[17]
  GI50: 32.3 µM
[18]
  GI50: 33.7 µM
[19]
  GI50: 21.3 µM
[20]
  GI50: 46.2 µM
[21]
  GI50: 38.2 µM
[22]
  GI50: 10.2 µM
[23]
  GI50: 37.3 µM
[24]
  GI50: 18.4 µM
[25]
  GI50: 45.5 µM
[26]
  GI50: 23.3 µM
[27]
  GI50: 25.3 µM
[28]
  GI50: 50.4 µM
[29]
  GI50: 28.2 µM
[30]
  GI50: 36.4 µM
[31]
  GI50: 59.3 µM
[32]
  GI50: 77 µM
[33]
  GI50: 66.7 µM
[34]
  GI50: 38.9 µM
[35]
  GI50: 18.8 µM
[36]
  GI50: 28.7 µM
[37]
  GI50: 22.7 µM
[38]
  GI50: 24.6 µM
[39]
  GI50: 23.3 µM
[40]
  GI50: 20.4 µM
[41]
  GI50: 60 µM
[42]
  GI50: 24.4 µM
[43]
  GI50: 16.7 µM
[44]
  GI50: 36.1 µM
[45]
  GI50: 38.8 µM
[46]
  GI50: 22.8 µM
[47]
  GI50: 89.2 µM
